Measured values: ChEMBL document CHEMBL4715796, “Discovery of Chromane Containing Hepatitis C Virus (HCV) NS5A Inhibitors with Improved Potency against Resistance-Associated Variants” (J Med Chem, 2016)

Assays:
Assay type in all cases: cell-based
Huh-7 [1] = experiment: Inhibition of NS5A in Hepatitis C virus subtype 2b infected in human HuH7 cells assessed as reduction in viral replication by luciferase reporter gene assay
Procedure, shortened: (§1)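 Transient replicon assay with GT1a-H77, GT1b-Con1 or chimeric replicons, electroporated into a Huh7-derived cell line. Percent inhibition of replication, read as a drop in luciferase signal, was calculated at each concentration to give EC90. Values are means of at least two experiments.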

Huh-7 [2] = experiment: Inhibition of NS5A in Hepatitis C virus subtype 3a infected in human HuH7 cells assessed as reduction in viral replication by luciferase reporter gene assay; procedure, shortened: as §1
[3] = system: Nonstructural protein 5A (Hepatitis C virus), Q5L478 [UNDEFINED MUTATION]; experiment: Inhibition of NS5A L31V mutant in Hepatitis C virus subtype 1a infected in human HuH7 cells assessed as reduction in viral replication by luciferase reporter gene assay; settings: Huh-7
Procedure, shortened: (§2)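 NS5A resistance variants engineered into GT1a-H77 or GT1b-Con1 replicons. Each variant replicon is transfected transiently by electroporation into a Huh7-derived cell line. Percent inhibition is taken from the drop in luciferase signal at each compound concentration, and EC90 is calculated from these. Values are means of at least two experiments.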

Huh-7 [4] = experiment: Inhibition of NS5A in Hepatitis C virus subtype 1a infected in human HuH7 cells assessed as reduction in viral replication by luciferase reporter gene assay; procedure, shortened: as §1
[5] = system: T1, Nonstructural protein 5A (Hepatitis C virus), Q5L478 [Y93H]; experiment: Inhibition of NS5A Y93H mutant in Hepatitis C virus subtype 1a infected in human HuH7 cells assessed as reduction in viral replication by luciferase reporter gene assay; settings: Huh-7; procedure, shortened: as §2
T1 sequence (whole entry): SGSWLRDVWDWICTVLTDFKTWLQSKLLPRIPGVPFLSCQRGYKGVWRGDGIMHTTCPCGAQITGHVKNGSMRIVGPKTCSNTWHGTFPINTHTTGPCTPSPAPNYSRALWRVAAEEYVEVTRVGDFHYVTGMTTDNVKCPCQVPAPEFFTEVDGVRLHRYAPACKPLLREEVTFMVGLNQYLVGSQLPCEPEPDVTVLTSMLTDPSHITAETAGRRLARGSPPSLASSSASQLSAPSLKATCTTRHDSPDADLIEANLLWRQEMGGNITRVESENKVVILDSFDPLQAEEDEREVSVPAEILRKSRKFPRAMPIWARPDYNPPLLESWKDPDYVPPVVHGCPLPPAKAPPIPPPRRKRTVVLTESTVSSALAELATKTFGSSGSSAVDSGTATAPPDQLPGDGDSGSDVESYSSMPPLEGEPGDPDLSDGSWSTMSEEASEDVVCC

Huh-7 [6] = experiment: Inhibition of NS5A in Hepatitis C virus subtype 1b infected in human HuH7 cells assessed as reduction in viral replication by luciferase reporter gene assay; procedure, shortened: as §1
Huh-7 [7] = experiment: Inhibition of NS5A in Hepatitis C virus subtype 4a infected in human HuH7 cells assessed as reduction in viral replication by luciferase reporter gene assay; procedure, shortened: as §1

Structure (SMILES)	EC90 (Huh-7 [1]) [nM]	EC90 (Huh-7 [2]) [nM]	EC90 [3] [nM]	EC90 (Huh-7 [4]) [nM]	EC90 [5] [nM]	EC90 (Huh-7 [6]) [nM]	EC90 (Huh-7 [7]) [nM]
COC(=O)N[C@H](C(=O)N1CCC[C@H]1c1ncc(-c2cc(F)c3c(c2)OC(c2ccc4c(c2)OCO4)n2c-3cc3cc(-c4cnc([C@@H]5CCCN5C(=O)[C@@H](NC(=O)OC)C(C)C)[nH]4)ccc32)[nH]1)C(C)C (stereo not given in full)	3	1	0.2	0.008	4		
COC(=O)N[C@H](C(=O)N1CCC[C@H]1c1ncc(-c2cc(F)c3c(c2)OC(c2ccc4c(c2)COC4)n2c-3cc3cc(-c4cnc([C@@H]5CCCN5C(=O)[C@@H](NC(=O)OC)C(C)C)[nH]4)ccc32)[nH]1)C(C)C (stereo not given in full)	2	0.02		0.003	5		
COC(=O)N[C@H](C(=O)N1CCC[C@H]1c1ncc(-c2cc(F)c3c(c2)OC(c2cccc4ccccc24)n2c-3cc3cc(-c4cnc([C@@H]5CCCN5C(=O)[C@@H](NC(=O)OC)C(C)C)[nH]4)ccc32)[nH]1)C(C)C (stereo not given in full)	31	0.1	0.09	0.01	32		
COC(=O)N[C@H](C(=O)N1CCC[C@H]1c1ncc(-c2cc(F)c3c(c2)OC(c2ccc4c(c2)CCCC4)n2c-3cc3cc(-c4cnc([C@@H]5CCCN5C(=O)[C@@H](NC(=O)OC)C(C)C)[nH]4)ccc32)[nH]1)C(C)C (stereo not given in full)	2	0.01		0.005	2		
COC(=O)N[C@H](C(=O)N1CCC[C@H]1c1ncc(-c2cc(F)c3c(c2)OC(c2ccc4c(c2)OC(F)(F)O4)n2c-3cc3cc(-c4cnc([C@@H]5CCCN5C(=O)[C@@H](NC(=O)OC)C(C)C)[nH]4)ccc32)[nH]1)C(C)C (stereo not given in full)	5	0.1	0.5	0.004	8		
COC(=O)N[C@H](C(=O)N1CCC[C@H]1c1ncc(-c2cc(F)c3c(c2)OC(c2ccc4c(c2)OC(C)(C)CC4)n2c-3cc3cc(-c4cnc([C@@H]5CCCN5C(=O)[C@@H](NC(=O)OC)C(C)C)[nH]4)ccc32)[nH]1)C(C)C (stereo not given in full)	2	0.02		0.005	1		
COC(=O)N[C@H](C(=O)N1CCC[C@H]1c1ncc(-c2cc(F)c3c(c2)OC(c2ccc4cccnc4c2)n2c-3cc3cc(-c4cnc([C@@H]5CCCN5C(=O)[C@@H](NC(=O)OC)C(C)C)[nH]4)ccc32)[nH]1)C(C)C (stereo not given in full)	3	0.3	0.2	0.01	4		
COC(=O)N[C@H](C(=O)N1CCC[C@H]1c1ncc(-c2cc(F)c3c(c2)OC(c2ccc4c(c2)CC2CC2(C)O4)n2c-3cc3cc(-c4cnc([C@@H]5CCCN5C(=O)[C@@H](NC(=O)OC)C(C)C)[nH]4)ccc32)[nH]1)C(C)C (mixture of isomers)	5	0.03		0.005	1		
COC(=O)N[C@H](C(=O)N1CCC[C@H]1c1ncc(-c2cc(F)c3c(c2)OC(c2ccc4c(c2)O[C@H](C)CC4)n2c-3cc3cc(-c4cnc([C@@H]5CCCN5C(=O)[C@@H](NC(=O)OC)C(C)C)[nH]4)ccc32)[nH]1)C(C)C (stereo not given in full)	0.9	0.01	0.02	0.003	0.7	0.005	0.005
COC(=O)N[C@H](C(=O)N1CCC[C@H]1c1ncc(-c2cc(F)c3c(c2)OC(c2ccc4c(c2)OCC(=O)N4C)n2c-3cc3cc(-c4cnc([C@@H]5CCCN5C(=O)[C@@H](NC(=O)OC)C(C)C)[nH]4)ccc32)[nH]1)C(C)C (stereo not given in full)	2	0.01		0.002	3		
COC(=O)N[C@H](C(=O)N1CCC[C@H]1c1ncc(-c2cc(F)c3c(c2)OC(c2ccc4c(c2)OCC(=O)N4)n2c-3cc3cc(-c4cnc([C@@H]5CCCN5C(=O)[C@@H](NC(=O)OC)C(C)C)[nH]4)ccc32)[nH]1)C(C)C (stereo not given in full)	22	0.4		0.01	32		
COC(=O)N[C@H](C(=O)N1CCC[C@H]1c1ncc(-c2cc(F)c3c(c2)OC(c2ccc4ccccc4c2)n2c-3cc3cc(-c4cnc([C@@H]5CCCN5C(=O)[C@@H](NC(=O)OC)C(C)C)[nH]4)ccc32)[nH]1)C(C)C (stereo not given in full)	1	0.04	0.2	0.02	7		
COC(=O)N[C@H](C(=O)N1CCC[C@H]1c1ncc(-c2cc(F)c3c(c2)OC(c2ccc4c(c2)CC[C@H](C)O4)n2c-3cc3cc(-c4cnc([C@@H]5CCCN5C(=O)[C@@H](NC(=O)OC)C(C)C)[nH]4)ccc32)[nH]1)C(C)C (stereo not given in full)	7	0.01		0.004	3		
COC(=O)N[C@H](C(=O)N1CCC[C@H]1c1ncc(-c2cc(F)c3c(c2)OC(c2ccc4c(c2)OCCC4(F)F)n2c-3cc3cc(-c4cnc([C@@H]5CCCN5C(=O)[C@@H](NC(=O)OC)C(C)C)[nH]4)ccc32)[nH]1)C(C)C (stereo not given in full)	0.2	0.007	0.01	0.002	0.7	0.002	0.002
COC(=O)N[C@H](C(=O)N1CCC[C@H]1c1ncc(-c2cc(F)c3c(c2)OC(c2ccc4c(c2)OCC4)n2c-3cc3cc(-c4cnc([C@@H]5CCCN5C(=O)[C@@H](NC(=O)OC)C(C)C)[nH]4)ccc32)[nH]1)C(C)C (mixture of isomers)	3	0.1	0.5	0.02	6		
COC(=O)N[C@H](C(=O)N1CCC[C@H]1c1ncc(-c2cc(F)c3c(c2)OC(c2ccc4c(c2)CCCO4)n2c-3cc3cc(-c4cnc([C@@H]5CCCN5C(=O)[C@@H](NC(=O)OC)C(C)C)[nH]4)ccc32)[nH]1)C(C)C (stereo not given in full)	7	0.02		0.003	4		
COC(=O)N[C@H](C(=O)N1CCC[C@H]1c1ncc(-c2cc(F)c3c(c2)OC(c2ccc4c(c2)CCC(C)(C)O4)n2c-3cc3cc(-c4cnc([C@@H]5CCCN5C(=O)[C@@H](NC(=O)OC)C(C)C)[nH]4)ccc32)[nH]1)C(C)C (stereo not given in full)	2	0.03		0.005	0.9		
COC(=O)N[C@H](C(=O)N1CCC[C@H]1c1ncc(-c2cc(F)c3c(c2)OC(c2ccc4c(c2)O[C@@H](C)CC4)n2c-3cc3cc(-c4cnc([C@@H]5CCCN5C(=O)[C@@H](NC(=O)OC)C(C)C)[nH]4)ccc32)[nH]1)C(C)C (stereo not given in full)	0.7	0.009	0.04	0.007	0.9	0.005	0.007
COC(=O)N[C@H](C(=O)N1CCC[C@H]1c1ncc(-c2cc(F)c3c(c2)OC(c2ccc4c(c2)CC[C@@H](C)O4)n2c-3cc3cc(-c4cnc([C@@H]5CCCN5C(=O)[C@@H](NC(=O)OC)C(C)C)[nH]4)ccc32)[nH]1)C(C)C (stereo not given in full)	7	0.02		0.005	2		
COC(=O)N[C@H](C(=O)N1CCC[C@H]1c1ncc(-c2cc(F)c3c(c2)OC(c2ccc4c(c2)COCC4)n2c-3cc3cc(-c4cnc([C@@H]5CCCN5C(=O)[C@@H](NC(=O)OC)C(C)C)[nH]4)ccc32)[nH]1)C(C)C (stereo not given in full)	4	0.02		0.003	2		
